Source: ChEMBL document CHEMBL1126126, “Development, synthesis, and biological evaluation of (-)-trans-(2S,5S)-2-[3-[(2-oxopropyl)sulfonyl]-4-n-propoxy-5-(3- hydroxypropoxy)-phenyl]-5-(3,4,5-trimethoxyphenyl)tetrahydrofuran, a potent orally active platelet-activating factor (PAF) antagonist and its water-soluble prodrug phosphate ester” (J Med Chem, 1992)
In brackets after ≈: the same amount, converted by molar mass. Activity calls are given as the source filed them. The calls are words filed in the database; no cut-off is given here.

Columns and labels:
[1] = Water solubility at pH 5; assay type: physicochemical
Outline: (§1)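 Compound combined with buffered solution at the stated pH, sonicated, shaken 1 h and filtered. Filtrate concentration measured by UV against standards of known concentration; reported in mg/mL.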

[2] = Water solubility at pH 6; assay type: physicochemical; outline: as §1
[3] = target: T1, C5a anaphylatoxin chemotactic receptor 1 (Homo sapiens) (UniProt P21730); experiment: (§2) Effect on uM; no effect
T1 sequence (whole entry): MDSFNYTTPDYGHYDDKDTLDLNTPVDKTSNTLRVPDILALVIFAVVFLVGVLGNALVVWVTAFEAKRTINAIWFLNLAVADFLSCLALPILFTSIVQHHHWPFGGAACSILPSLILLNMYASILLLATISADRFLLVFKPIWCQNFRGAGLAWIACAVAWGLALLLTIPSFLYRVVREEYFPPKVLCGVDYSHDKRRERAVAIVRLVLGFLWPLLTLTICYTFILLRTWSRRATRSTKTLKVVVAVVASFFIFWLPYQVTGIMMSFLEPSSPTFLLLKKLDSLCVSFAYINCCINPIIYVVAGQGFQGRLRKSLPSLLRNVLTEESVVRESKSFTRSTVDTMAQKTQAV

[4] = target: T2, Cysteinyl leukotriene receptor 1 (Cavia porcellus) (UniProt Q2NNR5); experiment: as §2
T2 sequence (whole entry): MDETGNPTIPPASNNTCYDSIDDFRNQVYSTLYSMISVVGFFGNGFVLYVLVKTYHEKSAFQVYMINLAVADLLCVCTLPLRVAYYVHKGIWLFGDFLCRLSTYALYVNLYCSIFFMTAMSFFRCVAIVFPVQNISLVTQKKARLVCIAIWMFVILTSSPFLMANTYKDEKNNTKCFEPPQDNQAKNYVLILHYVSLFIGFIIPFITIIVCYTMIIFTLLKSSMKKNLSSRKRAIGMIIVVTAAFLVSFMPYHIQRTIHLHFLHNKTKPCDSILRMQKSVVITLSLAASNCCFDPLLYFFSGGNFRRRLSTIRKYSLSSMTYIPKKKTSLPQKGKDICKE

[5] = target: Leukotriene B4 receptor 1 (Homo sapiens) (UniProt Q15722); experiment: as §2
Cavia porcellus [6] = experiment: In vivo inhibitory activity against PAF induced bronchoconstriction in female guinea pigs; assay type: functional; details: read-out: ID50 (the source's name)
Homo sapiens [7] = organism: Homo sapiens; experiment: Inhibitory activity against PAF-induced aggregation of human platelets suspended in buffer [washed platelets (WP)]; assay type: functional
Homo sapiens [8] = organism: Homo sapiens; experiment: Inhibitory activity against PAF-induced aggregation of human platelets suspended in plasma; assay type: functional
Rattus norvegicus [9] = experiment: In vivo inhibitory activity against PAF induced plasma level of N-acetyl-beta-D-glucosaminidase (NAGA) and hematocrit (plasma extravasation) in male rat after i.v. administration; assay type: functional; details: iv
Rattus norvegicus [10] = experiment: In vivo inhibitory activity against PAF induced plasma level of N-acetyl-beta-D-glucosaminidase (NAGA) and hematocrit (plasma extravasation) in male rat after p.o. administration; assay type: functional; details: po
Rattus norvegicus [11] = experiment: In vivo inhibitory activity against PAF induced plasma level of N-acetyl-beta-D-glucosaminidase (NAGA) and hematocrit (plasma extravasation) in female rat after p.o. administration; assay type: functional; details: po
Rattus norvegicus [12] = experiment: Effect against PAF induced plasma level of N-acetyl-beta-D-glucosaminidase (NAGA) and plasma extravasation in male rat at a dose of 1 mg/kg by single administration after 6 hour; assay type: functional
Cavia porcellus [13] = experiment: In vivo inhibitory activity against PAF induced bronchoconstriction in male guinea pigs; assay type: functional; details: read-out: ID50 (the source's name)
[14] = target: Platelet-activating factor receptor (Homo sapiens, UniProt P25105); experiment: Inhibition of the binding of [3H]C18-Platelet activating factor to human platelet membrane preparation
[15] = tested on: Angiotensin II receptor (Oryctolagus cuniculus); experiment: Effect on uM; no effect
[16] = Water solubility was determined; assay type: ADME; outline: as §1
[17] = Water solubility at pH 7.4; assay type: physicochemical; outline: as §1

Sequence of Leukotriene B4 receptor 1 (Homo sapiens) (Q15722 whole entry): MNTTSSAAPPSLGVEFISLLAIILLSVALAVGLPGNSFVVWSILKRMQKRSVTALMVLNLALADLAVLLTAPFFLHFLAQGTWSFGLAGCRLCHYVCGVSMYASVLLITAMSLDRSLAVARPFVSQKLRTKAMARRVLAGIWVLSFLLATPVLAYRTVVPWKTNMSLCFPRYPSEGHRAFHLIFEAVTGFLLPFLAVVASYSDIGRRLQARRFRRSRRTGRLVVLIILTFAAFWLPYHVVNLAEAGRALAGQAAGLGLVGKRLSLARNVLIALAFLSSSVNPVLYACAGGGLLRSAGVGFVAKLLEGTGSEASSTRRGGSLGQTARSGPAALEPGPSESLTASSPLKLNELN
Sequence of Platelet-activating factor receptor (P25105 whole entry): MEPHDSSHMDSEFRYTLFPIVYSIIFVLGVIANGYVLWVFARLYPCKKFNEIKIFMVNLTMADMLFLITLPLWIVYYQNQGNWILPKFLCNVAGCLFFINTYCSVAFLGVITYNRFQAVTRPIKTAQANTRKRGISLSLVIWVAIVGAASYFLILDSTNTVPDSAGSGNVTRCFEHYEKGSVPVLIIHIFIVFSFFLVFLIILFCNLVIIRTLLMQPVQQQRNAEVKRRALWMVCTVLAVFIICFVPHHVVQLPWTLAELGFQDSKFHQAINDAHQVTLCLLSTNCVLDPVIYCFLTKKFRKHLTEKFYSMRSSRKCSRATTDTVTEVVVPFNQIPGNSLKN

## CCCOc1c(OCCCN2CCOCC2)cc([C@@H]2CC[C@@H](c3cc(OC)c(OC)c(OC)c3)O2)cc1S(=O)(=O)CC(C)=O
[1]
  solubility: 5400 µg/mL (≈ 8490 µM)
[2]
  solubility: 900 µg/mL (≈ 1420 µM)
[3]
  inhibition: inactive
[4]
  inhibition: inactive
[5]
  inhibition: inactive
Cavia porcellus [6]
  ED50: 0.04 mg/kg
Homo sapiens [7]
  IC50: 1 nM
Homo sapiens [8]
  IC50: 19 nM
Rattus norvegicus [9]
  ED50: 0.037 mg/kg
Rattus norvegicus [10]
  ED50: 0.15 mg/kg
Rattus norvegicus [11]
  ED50: 0.2 mg/kg
Rattus norvegicus [12]
  inhibition in vivo at 1 mg/kg: 60%
Cavia porcellus [13]
  ED50: 0.06 mg/kg
[14]
  IC50: 2.5 nM
[15]
  inhibition: inactive

## CCCOc1c(OCCCn2ccnc2)cc([C@@H]2CC[C@@H](c3cc(OC)c(OC)c(OC)c3)O2)cc1S(=O)(=O)CC(C)=O
[1]
  solubility: 5500 µg/mL (≈ 8920 µM)
[2]
  solubility: 800 µg/mL (≈ 1300 µM)
[3]
  inhibition: inactive
[4]
  inhibition: inactive
[5]
  inhibition: inactive

## CCCOc1c(OC)cc([C@@H]2CC[C@@H](c3cc(OC)c(OC)c(OC)c3)O2)cc1S(=O)(=O)CCO
[16]
  solubility: 2 µg/mL (≈ 3.92 µM)
Homo sapiens [8]
  IC50: 55 nM
Rattus norvegicus [9]
  ED50: 0.1 mg/kg
Rattus norvegicus [10]
  ED50: 2.3 mg/kg
Rattus norvegicus [11]
  ED50: 0.1 mg/kg
Cavia porcellus [13]
  ED50: 0.19 mg/kg

## CCCOc1c(OCCCO)cc([C@@H]2CC[C@@H](c3cc(OC)c(OC)c(OC)c3)O2)cc1S(=O)(=O)CC(C)=O
[16]
  solubility: 100 µg/mL (≈ 176 µM)
[3]
  inhibition: inactive
[4]
  inhibition: inactive
[5]
  inhibition: inactive

## CCCOc1c(OC)cc([C@H]2CC[C@H](c3cc(OC)c(OC)c(OC)c3)O2)cc1S(C)(=O)=O (single isomer, unassigned)
[14]
  IC50: 9 nM

## CCCOc1c(OCCCOP(=O)([O-])O)cc([C@@H]2CC[C@@H](c3cc(OC)c(OC)c(OC)c3)O2)cc1S(=O)(=O)CC(C)=O.[K+]
[17]
  solubility: > 30000 µg/mL
[3]
  inhibition: inactive
[4]
  inhibition: inactive
[5]
  inhibition: inactive
